From ChEMBL document CHEMBL3272322, “8-chloro-(S)- and -(R)-10-((S)-and -(R)-3'-methylethylaminopyrrolidino)- 10,11-dihydrodibenzo(b,f)thiepins. Synthesis and pharmacological studies” (J Med Chem, 1976)
Activity calls are given as the source filed them.

Tests used:
Mus musculus [1] = assay: Antiparkinson activity in albino CD-1 mouse assessed as inhibition of oxotremorine-induced salivation at 100 mg/kg, ip; type: functional
In short: (§1)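 Five male CD-1 mice per group were pretreated ip with saline or compound 60-90 min before oxotremorine 1.0 mg/kg ip. Oxotremorine-induced hypothermia or salivation was then assessed.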

Mus musculus [2] = assay: Antiparkinson activity in albino CD-1 mouse assessed as inhibition of oxotremorine-induced hypothermia at 40 mg/kg, ip; type: functional, organism-based; design: dose 40 mg/kg; in short: as §1
Mus musculus [3] = assay: Analgetic activity in albino CD-1 mouse assessed as inhibition of thermally-induced pain at 10 to 20 mg/kg, ip; type: functional, organism-based
In short: (§2)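 Male albino CD-1 mice (18-25 g) were given compound ip in distilled water and tested 60-90 min later on a hot wire analgetic apparatus at 50°. Reaction times were compared with saline-pretreated controls. Each point used 5 treated and 20 control mice and is reported as mean ± SEM in seconds. Statistics were analysis of variance followed by t test or Mann-Whitney U.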

Mus musculus [4] = assay: Analgetic activity in albino CD-1 mouse assessed as inhibition of thermally-induced pain at 10 to 15 mg/kg, ip relative to control; type: functional; settings: dose mg/kg 10-15; route intraperitoneal; in short: as §2
Mus musculus [5] = assay: Analgetic activity in albino CD-1 mouse assessed as inhibition of thermally-induced pain at 20 to 40 mg/kg, ip relative to control; type: functional; design: scale not given: the % may be the effect or the level left; settings: dose mg/kg 20-40; route intraperitoneal; in short: as §2
Mus musculus [6] = assay: Anticonvulsant activity in albino CD-1 mouse assessed as protection against pentylenetetrazol-induced clonic seizure ratio at 40 mg/kg, ip administered 60 to 90 mins before pentylenetetrazol challenge relative to control; type: functional; settings: route intraperitoneal
In short: (§3)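 Male CD-1 mice (18-25 g), 8-10 per group, received saline (1 ml/100 g) or compound (40 mg/kg) ip 60-90 min before seizure induction. Seizures were induced by iv infusion of 0.5% pentylenetetrazole solution. The minimal (clonic) and maximal (tonic) seizure thresholds were determined.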

Mus musculus [7] = assay: Anticonvulsant activity in albino CD-1 mouse assessed as protection against pentylenetetrazol-induced tonic seizure ratio at 40 mg/kg, ip administered 60 to 90 mins before pentylenetetrazol challenge relative to control; type: functional; settings: route intraperitoneal; in short: as §3
Mus musculus [8] = assay: Toxicity in ip dosed albino CD-1 mouse assessed as muscle weakness and flaccidity; type: organism-based, Muscle tissue; settings: in vivo
Mus musculus [9] = assay: Neuromuscular blocking activity in albino CD-1 mouse up to 20 mg/kg, ip; type: organism-based; design: dose 20 mg/kg, route intraperitoneal; settings: in vivo
In short: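 Male CD-1 mice were dosed ip in distilled water and tested 60-90 min later. Neuromuscular blockade was judged by ability to remain on a wire mesh screen inclined at 60°.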

Ileum [10] = assay: Antispasmodic activity in guinea pig ileum assessed as inhibition of histamine-induced contraction at 10^-8 to 10^-6 M; type: functional, tissue-based; settings: Cavia porcellus
In short: (§4)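 Isolated guinea pig ileum (both sexes) was suspended in Krebs' solution at 37 ± 0.5°, gassed with 95% O2-5% CO2. Antihistaminic, anticholinergic and nonselective antispasmodic activity were measured.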

Ileum [11] = assay: Antispasmodic activity in guinea pig ileum assessed as inhibition of acetylcholine-induced contraction at 10^-8 to 10^-6 M; type: functional, tissue-based; settings: Cavia porcellus; in short: as §4
Ileum [12] = assay: Antispasmodic activity in guinea pig ileum assessed as inhibition of barium chloride-induced spasm at 5 x 10^-7 M; type: functional; settings: Cavia porcellus; in short: as §4
[13] = Acute toxicity in ip dosed albino CD-1 mouse after 24 hrs; type: organism-based; settings: in vivo
In short: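 Male albino CD-1 mice (18-25 g), groups of eight. Each mouse got a single ip injection of compound dissolved in distilled water. Lethality was scored 24 hr after dosing. LD50 was calculated with 95% confidence limits by the Litchfield and Wilcoxon method.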

Mus musculus [14] = assay: Acute toxicity in ip dosed albino CD-1 mouse assessed as mortality after 2 to 3 hrs; type: organism-based; settings: in vivo
[15] = Neurotoxicity against ip dosed albino CD-1 mouse by rotarod test; type: toxicity, organism-based; settings: in vivo
In short: (§5)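 Male CD-1 mice (18-25 g), five per group, were dosed ip in distilled water. The endpoint was failure to stay for 1 min on a horizontal rod rotating at 6 rpm. Time of peak effect was determined on the rod, and TD50 was measured at that time. TD50 is given with 95% confidence limits by Litchfield-Wilcoxon.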

Mus musculus [16] = assay: Neurotoxicity against ip dosed albino CD-1 mouse assessed as time of peak effect by rotarod test; type: toxicity, organism-based; settings: in vivo; in short: as §5
Mus musculus [17] = assay: Antipsychotic activity in ip dosed albino CD-1 mouse assessed as spontaneous motor activity for 15 mins intervals for 2 hrs by conditioned avoidance test; type: functional; settings: for ED50: CD-1, ip
Mus musculus [18] = assay: Toxicity in albino CD-1 mouse assessed as reduction of rectal temperature at 40 mg/kg, ip; type: organism-based; design: dose 40 mg/kg, route intraperitoneal; settings: in vivo
In short: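 Rectal temperature of male CD-1 mice was recorded by tele-thermometer with a small-animal probe at time of peak activity (60-90 min) after 40 mg/kg ip in distilled water.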

Mus musculus [19] = assay: Antidepressant activity in albino CD-1 mouse assessed as inhibition of reserpine-induced hypothermia up to 40 mg/kg, ip; type: functional, organism-based; design: dose 40 mg/kg
In short: (§6)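 CD-1 male mice were dosed ip in distilled water 60-90 min before challenge with reserpine (4 mg/kg ip). Hypothermia, sedation and ptosis were assessed. Rectal temperature was taken with a tele-thermometer fitted with a small-animal probe.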

Mus musculus [20] = assay: Antidepressant activity in albino CD-1 mouse assessed as inhibition of reserpine-induced sedation up to 40 mg/kg, ip; type: functional, organism-based; design: dose 40 mg/kg; in short: as §6
Mus musculus [21] = assay: Antidepressant activity in albino CD-1 mouse assessed as inhibition of reserpine-induced ptosis up to 40 mg/kg, ip; type: functional, organism-based; design: dose 40 mg/kg; in short: as §6
Mus musculus [22] = assay: Antidepressant activity in albino CD-1 mouse assessed as potentiation of L-dopa-induced effect up to 40 mg/kg, ip; type: functional, organism-based; design: dose 40 mg/kg
In short: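 Compound was given ip in distilled water to male CD-1 mice. Potentiation of stimulation induced by L-Dopa (100 mg/kg ip) was assessed.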

Mus musculus [23] = assay: Antiparkinson activity in albino CD-1 mouse assessed as inhibition of oxotremorine-induced diarrhea, and tremors at 5 to 40 mg/kg, ip; type: functional, organism-based
Mus musculus [24] = assay: Antiparkinson activity in ip dosed albino CD-1 mouse assessed as inhibition of oxotremorine-induced diarrhea, and tremors; type: functional, organism-based
Mus musculus [25] = assay: Antiparkinson activity in albino CD-1 mouse assessed as inhibition of oxotremorine-induced diarrhea, and tremors at 20 to 40 mg/kg, ip; type: functional; design: scale not given: the % may be the effect or the level left; settings: dose mg/kg 20-40; route intraperitoneal
Mus musculus [26] = assay: Analgetic activity in albino CD-1 mouse assessed as inhibition of thermally-induced pain at 5 mg/kg, ip; type: functional, organism-based; design: dose 5 mg/kg; in short: as §2
Mus musculus [27] = assay: Antiparkinson activity in albino CD-1 mouse assessed as inhibition of oxotremorine-induced diarrhea, and tremors at 5 mg/kg, ip; type: functional; design: scale not given: the % may be the effect or the level left; settings: route intraperitoneal

Compound | Activity (Mus musculus [2]) | Activity (Mus musculus [3]) | fold change (FC) (Mus musculus [4]) | Activity (Mus musculus [5]) | Ratio (Mus musculus [6]) | Ratio (Mus musculus [7]) | Activity (Mus musculus [8]) | Activity (Mus musculus [9]) | inhibition (Ileum [10]) | inhibition (Ileum [11]) | inhibition at 0.5 µM (Ileum [12]) | LD50 at 24 h [13] | Activity (Mus musculus [14]) | TD50 [15] | Time (Mus musculus [16]) | Activity (Mus musculus [17]) | ED50 (Mus musculus [17]) | T (Mus musculus [18]) | Activity (Mus musculus [19]) | Activity (Mus musculus [20]) | further results
CCN(C)[C@@H]1CCN([C@H]2Cc3ccccc3Sc3ccc(Cl)cc32)C1 | inactive | Active | 1.5 | 23% | 1.24 | 0.73 | Toxic | Non-toxic | Active | Active | 40% | 186 mg/kg | Toxic | 13.6 mg/kg | 60 min | Dose-dependent effect | 12 mg/kg | 5.1 °C | inactive | inactive | Activity (Mus musculus [1]): inactive; Activity (Mus musculus [21]): inactive; Activity (Mus musculus [22]): inactive; Activity (Mus musculus [23]): Active; Activity (Mus musculus [24]): Dose-dependent effect
CCN(C)[C@H]1CCN([C@H]2Cc3ccccc3Sc3ccc(Cl)cc32)C1 | inactive | Active | 1.5 | 23% | 1.16 | 0.93 | Toxic | Non-toxic | Active | Active | 40% | 175 mg/kg | Toxic | 6.2 mg/kg | 60 min | Dose-dependent effect | 6.8 mg/kg | 5.1 °C | inactive | inactive | Activity (Mus musculus [25]): 93%; Activity (Mus musculus [1]): inactive; Activity (Mus musculus [26]): Active; Activity (Mus musculus [21]): inactive; Activity (Mus musculus [22]): inactive; Activity (Mus musculus [23]): Active; Activity (Mus musculus [24]): Dose-dependent effect; Activity (Mus musculus [27]): 60%
CCN(C)[C@@H]1CCN([C@@H]2Cc3ccccc3Sc3ccc(Cl)cc32)C1 | inactive | Active | 1.5 | 23% | 1.08 | 0.75 | Toxic | Non-toxic | Active | Active | 40% | 217 mg/kg | Toxic | 6.4 mg/kg | 60 min | Dose-dependent effect | 6.4 mg/kg | 5.1 °C | inactive | inactive | Activity (Mus musculus [25]): 93%; Activity (Mus musculus [1]; route intraperitoneal): 60%; Activity (Mus musculus [26]): Active; Activity (Mus musculus [21]): inactive; Activity (Mus musculus [22]): inactive; Activity (Mus musculus [23]): Active; Activity (Mus musculus [24]): Dose-dependent effect; Activity (Mus musculus [27]): 60%
CCN(C)[C@H]1CCN([C@@H]2Cc3ccccc3Sc3ccc(Cl)cc32)C1 | inactive | Active | 1.5 | 23% | 1.27 | 1 | Toxic | Non-toxic | Active | Active | 40% | 177 mg/kg | Toxic | 12.5 mg/kg | 60 min | Dose-dependent effect | 12 mg/kg | 5.1 °C | inactive | inactive | Activity (Mus musculus [1]; route intraperitoneal): 27%; Activity (Mus musculus [21]): inactive; Activity (Mus musculus [22]): inactive; Activity (Mus musculus [23]): Active; Activity (Mus musculus [24]): Dose-dependent effect
